Sampled rows, rich in hits. Any-hit rate of the full collection: about 3.5%.
MrgX1 antagonist: blocks BAM8-22 activation of human MrgX1 receptor; MRGX1-HEK293 calcium flux, Fluo-4, BAM8-22 antagonism; stronger effect = lower value; AID 588676; B-score at 10 µM; 1.3% of 310,000 active; Q96LB2;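 active = calcium-response B-score plate-corrected more than 3 library SD below zero, starting fluorescence within 5 deviations, no agonist response on first addition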;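 note: peak minus trough fluorescence over baseline after final BAM8-22 challenge near maximal dose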
Target sequence (Q96LB2 whole entry, looked up): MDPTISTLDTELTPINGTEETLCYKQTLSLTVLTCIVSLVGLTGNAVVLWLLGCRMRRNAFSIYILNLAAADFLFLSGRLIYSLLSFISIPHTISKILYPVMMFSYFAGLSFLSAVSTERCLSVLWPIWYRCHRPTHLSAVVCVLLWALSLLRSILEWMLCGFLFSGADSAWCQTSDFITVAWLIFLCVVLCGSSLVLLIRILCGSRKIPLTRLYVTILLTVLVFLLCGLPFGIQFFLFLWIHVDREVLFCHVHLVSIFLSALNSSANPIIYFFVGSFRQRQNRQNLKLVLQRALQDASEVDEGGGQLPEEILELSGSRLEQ
RGS4 inh: human RGS4 inhibition; P49798; HEK293 M3R/RGS4 inducible, Fluo-4 calcium flux; stronger effect = higher value; triggered by carbachol at its EC20; B-score at 10 µM; 0.45% of 310,000 active;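 active = B-score, a plate-corrected calcium signal, over three deviations above library mean, with baseline fluorescence within five deviations of library mean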;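 note: RGS4 expression induced by doxycycline in cells with stable M3 receptor; B-score is computed from the integrated fluorescence ratio over baseline after carbachol; higher B-score means a larger calcium signal and so more RGS4 inhibition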
Target sequence (P49798 whole entry, looked up): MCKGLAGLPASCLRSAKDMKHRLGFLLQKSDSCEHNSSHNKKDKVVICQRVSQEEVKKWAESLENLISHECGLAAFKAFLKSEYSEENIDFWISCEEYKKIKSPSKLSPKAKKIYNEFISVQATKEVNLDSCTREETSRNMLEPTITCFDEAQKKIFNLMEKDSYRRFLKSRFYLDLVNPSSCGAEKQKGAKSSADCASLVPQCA
MrgX1 allo act: human MrgX1 positive allosteric modulation, primary screen | Q96LB2 | MrgX1-HEK293, Fluo-4 calcium flux, FDSS; stronger effect = higher value | B-score at 10 µM | 0.63% of 310,000 active | AID 588675;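 active = plate-corrected calcium response at least 3 library SD above typical, normal starting fluorescence, not activating the receptor alone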;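 note: compound read alongside a low EC10 to EC30 dose of BAM8-22 agonist; peak minus trough fluorescence over baseline measured at the second addition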
RGS4 pot: potentiators or activators of RGS4. HEK293 M3R/inducible RGS4, carbachol calcium flux Fluo4; stronger effect = lower value. B-score at 10 µM. 0.92% of 310,000 active;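 active = B-score of the integrated calcium signal more than 4 SD below the library mean, with starting fluorescence not abnormally high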;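 note: negative B-score means reduced calcium response which marks RGS4 activation or potentiation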
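test system = M3R-expressing HEK293 line, RGS4 induced by doxycycline | probe or stimulus = carbachol at ECmax as muscarinic agonist stimulus | timing = dye loading 30 min 37 °C, buffer rest 30 min RT | signal = calcium dye Fluo4 fluorescence | evaluation = B score from integrated fluorescence ratio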
MrgX1 ag: activates human MrgX1 receptor signaling; 0.44% of 310,000 active; B-score at 10 µM; MrgX1-HEK293 cells, Fluo-4 calcium fluorescence, agonist mode; stronger effect = higher value;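 active = calcium response B-score plate-corrected fluorescence ratio at least 3 library SD, with starting fluorescence B-score inside 5 SD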
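Test system: HEK293 cells stably expressing human MrgX1 receptor; Input: fifteen thousand cells per well; Dosing: compound delivered in addition one of three; Schedule: overnight seeding, then 1 h dark dye loading; Technique: Fluo-4 NW calcium fluorescence; Measure: B-scored fluorescence response ratio; Controls: positive and negative controls per plate.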
Starred values were filed as active, the others as inactive; i = inactive; . = not tested or not shown.

SMILES | MrgX1 antagonist | RGS4 inh | MrgX1 allo act | RGS4 pot | MrgX1 ag
CN(C)N1C(N)=C(C#N)C(c2cccnc2)C2=C1CC(C)(C)CC2=O (stereo unspecified) | -4.8* | i | i | i | i
COc1cccc(-n2nnnc2SCC(=O)Nc2ccccc2OC)c1 | i | i | i | i | i
O=[N+]([O-])c1ccc(CSc2nnc(SCc3ccccc3)s2)cc1 | i | i | i | -8.3* | i
O=C1c2ccccc2-c2cccc(NS(=O)(=O)c3ccc(C(F)(F)F)cc3)c21 | i | i | i | -7* | i
COc1ccc(NC(=O)C(Cc2ccccc2)NC(=O)c2ccco2)cc1OC (stereo unspecified) | i | i | i | i | i
Cc1ccc(-c2csc(Cc3nc(-c4cc5ccccc5oc4=O)cs3)n2)cc1 | i | i | i | -7* | i
CCc1ccc(Nc2n[n+](-c3ccccc3)c(/C=C/c3ccccc3)s2)cc1 | i | i | 7.4* | i | i
CCn1nnnc1SCC(=O)c1cccc(OC)c1 | i | i | i | i | i
Cn1cnc([N+](=O)[O-])c1Sc1ncccc1N | -7.2* | i | i | i | i
CCOc1ccc(S(=O)(=O)NCCC(=O)NCCOc2ccccc2)cc1 | i | i | i | i | i
Cc1nn(CC(=O)NCc2ccco2)c(C)c1[N+](=O)[O-] | i | i | i | i | i
COCCN(CCOC)C(=O)c1cc2sc3ccccc3c2s1 | i | i | i | i | i
CCOc1cc(CNC2CCCC2)c(Cl)cc1OCC(=O)Nc1ccccc1 | i | i | i | -7.2* | i
CCCOc1cccc(C(=O)NCCNC(=O)c2ccco2)c1 | i | i | i | i | i
O=C(NCCCN1CCCC1)c1ccc2c(c1)N(Cc1ccc(F)cc1)C(=O)c1ccccc1S2=O (stereo unspecified) | i | i | i | i | i
CCC(=NCc1ccc(Cl)c(Cl)c1)c1nc(-c2ccco2)oc1O | i | i | i | -7.1* | i
COc1ccc(C(=O)CC(=O)C(=O)Nc2ccc(Cl)cc2)cc1 | i | i | i | i | i
CCN1C(=NCCc2c[nH]c3ccccc23)N[C@@H](c2ccccc2)[C@H](C(=O)OC)[C@H]1C | i | i | i | i | i
COc1ccc(NC(=O)CC(c2ccco2)C(C)C)cc1 (stereo unspecified) | i | i | i | i | i
Cc1ccc(/C=N/NC(=O)c2cccc(S(=O)(=O)Nc3ccccc3Cl)c2)o1 | i | i | 13* | i | i
COC(=O)c1ccc(-c2sc3nc(N4CCOCC4)c4c(c3c2N)CCCC4)o1 | i | i | 17* | -8.8* | i
COC1=C/C(=C/c2c(N)n3nc(CC(=O)N4CCCCC4)sc3nc2=O)C=CC1=O | i | i | i | i | 69*
CCOC(=O)N1CCN(S(=O)(=O)c2ccc(C(=O)NNc3nc4c(C)cccc4s3)cc2)CC1 | i | i | i | i | i
COc1ccc(C2c3ccc(O)cc3Oc3ncn4nc(-c5ccncc5)nc4c32)cc1OC (stereo unspecified) | i | i | i | i | i
CC(=O)NCc1ccc(S(=O)(=O)NC(C)CCc2ccccc2)cc1 (stereo unspecified) | i | i | i | i | i
SMILES | MrgX1 antagonist | RGS4 inh | MrgX1 allo act | RGS4 pot | MrgX1 ag
N=c1c2c(-c3ccccc3)c(-c3ccccc3)n(Cc3ccco3)c2ncn1CCCn1ccnc1 | i | i | i | i | i
CC(C)(C)C(=O)NCCCc1nc2ccccc2n1CCCOc1ccc(Cl)cc1 | -5.1* | i | i | i | i
Cc1cccc(-c2cc(C(=O)Nc3c(C)n(C)n(-c4ccccc4)c3=O)c3ccccc3n2)c1 | i | i | 6.6* | -8.5* | i
Cc1nn2c(-c3cccc(NC(=O)CSc4nc5ccccc5o4)c3)nnc2c2ccccc12 | i | i | i | -7.9* | i
O=C(COC(=O)/C=C/c1ccccc1)NCC1CCCO1 (stereo unspecified) | i | i | 9.8* | i | i
C/C(=C\C(=S)Nc1ccccc1)Nc1ccc2ccccc2c1 | -4.5* | i | i | i | i
Cc1nonc1C(=O)N/N=C/c1cc2c(cc1Br)OCO2 | -5* | i | i | i | i
Cc1ccccc1-c1nc2sc3c(c2c(=O)n1N)CCCC3 | i | i | 18* | i | i
O=C(Nc1ccc(Cl)cc1)Nc1ccc2c(c1)N1CCN=C1S2 | -5.2* | i | i | i | i
CCc1ccc(NC(=O)C(=O)NCC2CCCN2S(=O)(=O)c2ccccc2)cc1 (stereo unspecified) | i | i | i | i | i
COC(=O)CCCC(=O)N1CCCC(CNS(=O)(=O)c2ccc(OC)cc2)C1 (stereo unspecified) | -4.6* | i | i | i | i
C=C1CCC2[C@](C)(CO)[C@H](O)CC[C@@]2(C)[C@@H]1C/C=C1\C(=O)OC[C@H]1O (stereo partly specified) | i | i | i | i | i
Cc1ccc(CCNC(=O)c2nnn(-c3cccc(C)c3)c2N)cc1 | i | i | i | i | i
Oc1ccccc1Cc1c(O)ccc2ccccc12 | i | i | i | i | i
COc1ccc(C(CCN2CCCCC2)c2c(OC)cc(OC)c3c(-c4ccccc4)cc(=O)oc23)cc1 (stereo unspecified) | i | i | 14* | i | i
CN1CCN(C(c2cccc(Cl)c2)c2ccccc2Cl)CC1 (stereo unspecified) | i | i | i | -8* | i
Cn1nc(C(=O)N2CCN(c3ccccn3)CC2)c2ccccc2c1=O | i | i | i | i | i
COc1ccc(CNc2nc3ccccc3n2Cc2ccccc2)cc1OC | i | i | i | i | i
CCOC(=O)Cn1nc(C)c(NC(=O)c2ccc([N+](=O)[O-])c(C)c2)c1C | i | i | i | i | i
O=C(CCN1C(=O)/C(=C/C=C/c2ccccc2)SC1=S)Nc1nc2ccccc2s1 | i | i | i | i | i
Cc1ccc(-c2cc(C(=O)Nc3ccccc3C)c3ccccc3n2)o1 | -4.8* | i | i | i | i
COC(=O)c1cc(C(=O)c2cc(F)ccc2O)cn2c(=O)c3c(C)c(C)sc3nc12 | -4.7* | i | i | -7* | i
CC(/C=N/n1c(-c2ccccc2)n[nH]c1=S)=C\c1ccco1 | i | i | i | -7.2* | i
O=C(Nc1cccc(-n2cnnn2)c1)c1ccoc1COc1ccc(Cl)cc1 | i | i | i | i | i
CC(C)[N+]1(C)[C@@H]2CC[C@H]1CC(OC(=O)C(CO)c1ccccc1)C2 (stereo partly specified) | i | i | i | i | i
COc1cc(N=c2ssnc2Cl)c(OC)cc1Cl | i | i | i | i | 40*
O=C(Nc1ccccc1Br)C1CC(=O)N(c2ccc3c4c(cccc24)CC3)C1 (stereo unspecified) | i | i | i | i | i
CCc1ccc(NC(=S)NC2CC3CCCC(C2)N3Cc2ccccc2)cc1 (stereo unspecified) | i | i | i | -8.7* | i

Bioassay records deposited in PubChem by Johns Hopkins Ion Channel Center.
